Experimental data gathered from unrelated publications.
Each line is one published result; the experiments were not run side by side.
Target: Ephrin type-A receptor 1 (EPHA1, Homo sapiens, UniProt P21709)
Residues used in one study (P21709 26-976): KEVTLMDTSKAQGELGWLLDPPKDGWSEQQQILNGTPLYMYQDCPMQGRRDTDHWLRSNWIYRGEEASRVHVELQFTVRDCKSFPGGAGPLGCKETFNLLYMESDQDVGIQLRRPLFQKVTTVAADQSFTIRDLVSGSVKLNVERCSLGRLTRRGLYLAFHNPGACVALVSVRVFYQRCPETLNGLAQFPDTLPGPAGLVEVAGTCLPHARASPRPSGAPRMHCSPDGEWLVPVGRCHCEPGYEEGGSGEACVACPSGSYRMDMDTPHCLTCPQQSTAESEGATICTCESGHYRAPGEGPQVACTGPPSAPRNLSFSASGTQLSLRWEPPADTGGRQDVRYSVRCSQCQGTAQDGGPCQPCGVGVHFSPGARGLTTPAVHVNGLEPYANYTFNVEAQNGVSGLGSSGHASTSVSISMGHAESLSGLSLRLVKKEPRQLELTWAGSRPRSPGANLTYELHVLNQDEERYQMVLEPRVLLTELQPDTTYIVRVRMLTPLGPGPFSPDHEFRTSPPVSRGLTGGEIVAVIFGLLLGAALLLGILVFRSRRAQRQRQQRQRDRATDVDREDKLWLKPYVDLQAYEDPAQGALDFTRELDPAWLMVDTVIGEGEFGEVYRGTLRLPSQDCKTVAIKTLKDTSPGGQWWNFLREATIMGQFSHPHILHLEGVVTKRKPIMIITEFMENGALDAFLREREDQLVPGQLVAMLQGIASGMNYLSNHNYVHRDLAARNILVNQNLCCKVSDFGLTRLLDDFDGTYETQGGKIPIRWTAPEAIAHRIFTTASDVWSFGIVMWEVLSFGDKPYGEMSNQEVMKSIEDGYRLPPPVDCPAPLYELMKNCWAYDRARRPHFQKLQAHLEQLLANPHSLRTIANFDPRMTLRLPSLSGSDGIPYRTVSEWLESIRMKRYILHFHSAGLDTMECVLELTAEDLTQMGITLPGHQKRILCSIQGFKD

| SMILES | read-out | action | method | concentration | quantity | result |
| --- | --- | --- | --- | --- | --- | --- |
| CNC(=O)c1cc(Oc2ccc(NC(=O)Nc3ccc(Cl)c(C(F)(F)F)c3)cc2)ccn1 | enzyme activity | inhibitor | – | 10 µM | inhibition | 94% |
| N#CCCc1ccc2c(c1)-c1[nH]c3ccc([N+](=O)[O-])cc3c1CC(=O)N2 | cell-free assay | – | – | 0.5 µM | remaining signal | 91.7% |
| CNC(=O)Nc1ccc2c(c1)[C@@]1(CC2)OC(=O)N(CC(=O)N(Cc2ccc(F)cc2)[C@@H](C)C(F)(F)F)C1=O | cell-free assay | – | competition with immobilised ligand | 1 µM | remaining binding | 100% |
| C[C@@H]1CCN(C(=O)CC#N)C[C@@H]1N(C)c1ncnc2[nH]ccc12 | cell-free assay | – | – | 0.5 µM | remaining signal | 98% |
| COc1cc2ncnc(Nc3ccc(Oc4ccccc4)cc3C)c2cc1OC | enzyme activity | inhibitor | – | 1 µM | inhibition | 11% |
| CS(=O)(=O)N1CCCC(NC(=O)[C@H](CCC2CCCCC2)NC(=O)c2ccc(CNc3ncnc4c3nnn4-c3ccccc3)cc2)C1 (some centres unmarked) | cell-free assay | – | competition with immobilised ligand | 0.1 µM | remaining binding | 95% |
| CC(C)(O)[C@H]1CC[C@H](Nc2ccc3ncc(-c4cccc(C(F)(F)F)c4)n3n2)CC1 | enzyme activity | inhibitor | – | 1 µM | remaining activity | 99.6% |
| Cc1ccc(Nc2nccc(N(C)c3ccc4c(C)n(C)nc4c3)n2)cc1S(N)(=O)=O | enzyme activity | inhibitor | – | 0.3 µM | inhibition | 23% |
| CNC(=O)c1cc2c(Oc3ccc(NC(=O)C4(C(=O)Nc5ccc(F)cc5)CC4)cc3)ccnc2cc1OC | enzyme activity | inhibitor | radiometric | 1 µM | inhibition | 90% |
| Cc1sc(C(=O)NC2COC2)cc1-n1cc(NC(=O)Nc2c(F)cccc2Cl)cn1 | enzyme activity | inhibitor | – | 10 µM | remaining activity | 88.5% |
| CO[C@@H](C)c1c(Nc2ccc([C@@H](N(C)C(=O)C3CCS(=O)(=O)CC3)C(F)(F)F)cc2)cnc2cc(Cl)nn12 | cell-free assay | – | competition with immobilised ligand | 1 µM | remaining binding | 97% |
| CCCCNc1ncc2c(-c3ccc(F)cc3)nn(C[C@H]3CC[C@H](N)CC3)c2n1 | target engagement in cells | inhibitor | chemoproteomics | 20 mM | inhibition | > 97% |
| O=C1CCc2cc(Nc3cc(OC4CCOCC4)c([N+](=O)[O-])cc3Cl)ccc2N1 | cell-free assay | – | competition with immobilised ligand | 1 µM | remaining binding | 81% |
| COc1cc(-c2cc(-c3ccc(N4CCNCC4)cc3)cnc2C)cc(OC)c1OC | enzyme activity | inhibitor | – | 1 µM | inhibition | 16% |
| CCN(CC)c1ccc(C2=NNC(=O)CC2C)cc1[N+](=O)[O-] (centres unmarked) | enzyme activity | inhibitor | – | 10 µM | remaining activity | 112% |
| CN(C)C(=O)Cn1cc(-c2nc(C3(c4ccc(-c5cnc(N)nc5)cc4)CC3)no2)cn1 | cell-free assay | – | competition with immobilised ligand | 1 µM | remaining binding | 100% |
| COc1cc(Cl)c(C(=O)N[C@@H](CN[C@H]2CC[C@@H](N)CC2)Cc2ccc(C#N)cc2)cc1-c1ccc(CN[C@H](C)c2ccc(C)cc2)o1 | enzyme activity | inhibitor | – | 1 µM | remaining activity | 105% |
